This is a sample that favours compounds with a hit; in the whole collection about 3.7% have one here.
KCNQ1 act – human KCNQ1 channel potentiation or activation | AID 2648 | B-score at 10 µM | P51787 | CHO-K1 KCNQ1, thallium flux FluxOR fluorescence; stronger effect = higher value | 310,000 compounds, 0.35% hits;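 active means fluorescence ratio B-score, a plate-corrected score, at least three library SD, with initial intensity B-score within 5 SD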
Target sequence (P51787 whole entry, looked up): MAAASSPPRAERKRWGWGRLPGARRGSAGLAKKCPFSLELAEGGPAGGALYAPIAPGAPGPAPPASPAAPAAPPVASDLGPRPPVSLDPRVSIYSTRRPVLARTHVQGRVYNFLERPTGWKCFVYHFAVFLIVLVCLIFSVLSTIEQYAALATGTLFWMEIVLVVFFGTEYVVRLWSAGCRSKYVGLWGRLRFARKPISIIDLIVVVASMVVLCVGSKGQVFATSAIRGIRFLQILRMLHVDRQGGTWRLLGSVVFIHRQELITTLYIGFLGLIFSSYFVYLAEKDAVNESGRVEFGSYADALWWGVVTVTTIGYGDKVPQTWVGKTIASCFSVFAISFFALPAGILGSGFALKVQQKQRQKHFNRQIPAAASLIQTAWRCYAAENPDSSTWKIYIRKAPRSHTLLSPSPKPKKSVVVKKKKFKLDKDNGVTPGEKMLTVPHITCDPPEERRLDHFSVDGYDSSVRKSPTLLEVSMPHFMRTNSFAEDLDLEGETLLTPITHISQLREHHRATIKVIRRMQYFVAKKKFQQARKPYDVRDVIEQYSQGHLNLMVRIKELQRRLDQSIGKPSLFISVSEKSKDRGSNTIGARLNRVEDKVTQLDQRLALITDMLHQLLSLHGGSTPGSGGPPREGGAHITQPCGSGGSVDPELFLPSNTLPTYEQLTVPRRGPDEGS
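assay system = KCNQ1-transfected CHO-K1 cells | medium = assay buffer with matched DMSO | probe or stimulus = depolarizing K+/Tl+ stimulus, K2SO4 and Tl2SO4 each 12.5 mM in 5x stock | dosing = single dose | incubation = dye 90 min, compound 20 min, room temperature | detection = kinetic FluxOR fluorescence, 10 s baseline plus 110 s post-stimulus | evaluation = ratio B score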
KCNQ1 block – inhibitors of human KCNQ1 potassium channel. CHO-K1 KCNQ1, FluxOR thallium flux fluorescence; stronger effect = higher value. B-score at 10 µM. 310,000 compounds, 1.3% hits;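 active means compounds whose thallium flux B-score, printed positive for inhibition, exceeds three library SD while starting fluorescence stays within three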;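 further: channel opened by potassium depolarization with thallium stimulus after 20 min compound exposure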
Kir21 inh – inhibitors of mouse Kir2.1 inward-rectifier potassium channel; HEK293-Kir2.1, FluxOR thallium flux fluorescence; stronger effect = lower value; B-score at 10 µM; 310,000 compounds, 0.85% hits; AID 1672;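 active means fluorescence ratio B-score at or below minus 3 SD of library scores, with starting-brightness B-score within 2 SD, cut at about -4.2 in these data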;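 further: channel flux triggered by added potassium and thallium sulfate stimulus; B-score of peak minus minimum fluorescence over baseline after thallium stimulus; more negative B-score means stronger Kir2.1 block with less thallium influx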
hERG rescue – hERG (human) protection from proarrhythmic block. 310,000 compounds, 0.51% hits. AID 1511. activation (rescue from dofetilide block), less the hit threshold, % at 10 µM. CHO-hERG, FluxOR thallium flux, dofetilide IC70 present;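 active means activation above the mean of controls blocked by dofetilide plus 5 SD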;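 further: thallium influx through hERG after potassium depolarization seen as dye fluorescence rise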
KCNK3 block – human KCNK3 channel inhibition, primary screen. AID 602410. 340,000 compounds, 0.84% hits. CHO-KCNK3 thallium flux, FluxOR fluorescence; stronger effect = lower value. O14649. B-score at 10 µM;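 active means B-score under library mean minus 4 SD, starting fluorescence ratio at most library mean plus 5 SD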;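 further: more negative B-score means stronger inhibition of thallium flux through KCNK3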
KCNK9 block – inhibitors of human KCNK9 two-pore domain potassium channel; Q9NPC2; 310,000 compounds, 1.2% hits; B-score at 10 µM; HEK293 KCNK9, FluxOR thallium flux fluorescence; stronger effect = lower value;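 active means ratio B-score over 3 SD below the library mean, with starting fluorescence within 5 SD of its mean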;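 further: negative B-score means less thallium flux so channel inhibition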
A number is an active result; n = inactive; x = no result shown.

SMILES	KCNQ1 act	KCNQ1 block	Kir21 inh	hERG rescue	KCNK3 block	KCNK9 block
COc1ccc(OC)c(NC(=O)C2CCN(C(=O)c3cccs3)CC2)c1	n	n	n	n	n	n
CC(C)S(=O)(=O)C1=NSC2=NC(=O)/C(=C\c3ccc(-c4ccccc4)o3)C(=N)N21	n	8	n	n	n	n
O=C(NCc1ccc(Cl)cc1)c1n[nH]c([N+](=O)[O-])c1Cl	n	6	n	n	n	n
CCOc1cc(C(=S)N2CCOCC2)ccc1OC	n	n	n	n	n	n
Cc1ccccc1CC(=O)Nc1ccc(S(=O)(=O)N2CCN(C)CC2)cc1	n	n	n	n	n	n
CCCCCc1ccc(C(=O)CCCC)c(=S)[nH]1	17	n	n	35	n	n
COc1cc(NC(=O)c2ccc(NC3=NC4CS(=O)(=O)CC4S3)cc2)cc(OC)c1OC (centres undefined)	n	n	n	n	n	n
COc1ccc(-c2c(C)nn3c(N4CCCCCC4)cc(C)nc23)cc1OC	n	n	n	n	n	n
C=CC[C@H](CC(=O)NCCO)C(=O)NC[C@@H](OC(=O)[C@@H](CC=C)CC(=O)OC(C)(C)C)c1ccccc1	x	x	x	x	n	x
Cc1nn(C(C)(C)C)c(C)c1/C=N/OC(=O)Nc1ccc(Cl)cc1	n	7	n	n	n	n
CCN(CC(=O)NCc1cccs1)C(=O)c1cccc(S(=O)(=O)Nc2ccccc2Cl)c1	n	n	n	n	n	n
NC1=NC2=C(CCCC2)C2(CCCCC2)S1	n	n	-6.7	n	n	n
Cc1c(Cl)c(C(=O)NNC(=S)NCc2ccco2)nn1C	n	n	n	n	n	n
CN(C)CC(CCC(CN(C)C)C(O)(c1ccccc1)c1ccccc1)C(O)(c1ccccc1)c1ccccc1 (centres undefined)	n	n	-5.6	n	x	n
O=S(=O)(c1ccc(Cl)cc1)N1CCC(O)(CN2CCN(Cc3ccccc3)CC2)CC1	n	n	-5.4	n	n	n
CN(C)CCCN(C(=O)CCOc1ccccc1)c1nc2c(F)cccc2s1	18	n	n	n	n	n
C[C@H](NC(=O)c1nc[nH]c1C(=O)N1CCc2ccccc2C1)C(=O)OCc1ccccc1	n	6	n	n	n	n
COc1ccccc1-c1nc2cc3ccccc3cc2nc1-c1ccccc1	n	9	n	n	n	n
CCN1CCN(S(=O)(=O)c2ccc(Cl)c(C(=O)N(CCc3ccccc3)Cc3ccccc3)c2)CC1	x	x	x	x	n	x
Cc1ccc(-c2ccc(/C=C(\C#N)C(N)=S)n2C)cc1	n	6	n	n	n	n
O=C(c1ccc(Cl)s1)N1CCCC(N2CCN(c3ccc(F)cc3)CC2)C1 (centres undefined)	n	n	n	n	n	n
FC(F)c1nnc2c(Cl)cc(C(F)(F)F)cn12	n	n	n	6.4	n	n
COc1cccc(NC(=O)CSc2nc3c(sc4ccccc43)c(=O)n2CCCN2CCCC2)c1	n	n	-5.7	n	n	n
Cc1cccnc1NC(=O)c1cccc(S(=O)(=O)N2CCCc3ccccc32)c1	n	n	n	n	n	n
CS(=O)(=O)N1CCc2cc(C(=O)Nc3ccc(Br)cc3)ccc21	n	n	n	n	n	n
SMILES	KCNQ1 act	KCNQ1 block	Kir21 inh	hERG rescue	KCNK3 block	KCNK9 block
CC1=C/C(=N\Nc2ccccc2[N+](=O)[O-])CC(C)(C)C1	n	7	n	n	n	n
O=C(NNC(=O)c1ccc(S(=O)(=O)N2CCCC2)cc1)c1ccc(Br)cc1	x	x	x	x	n	x
O=C(COc1ccccc1)Nc1nnc(-c2ccc3c(c2)CCCC3)o1	n	n	n	n	n	n
Cc1c(C(=O)N2CCc3ccccc32)oc2ccccc12	n	n	n	n	n	n
c1ccc2c(Nc3ccc(N4CCOCC4)cc3)nc(N3CCOCC3)nc2c1	n	n	n	n	n	n
O=C(CSc1ccc(-c2ccc(Br)cc2)nn1)N1CCOCC1	n	n	n	5.0	n	n
C/C(=N/NC(=O)C1CCCC1)c1ccc(NC(=O)C(F)(F)F)cc1	n	n	n	n	n	n
Cc1[nH]n(-c2ccccc2)c(=O)c1N=Nc1nccs1	78	n	n	114.4	n	n
CCC/C=N/NC(=O)c1[nH]c2c([N+](=O)[O-])cccc2c1C	16	n	n	n	n	n
O=C(NC(=S)N1CCOCC1)C12CC3CCC(CC(C3)C1)C2	n	n	n	n	n	n
CCOc1ccc(NC(=O)c2ccc3c(c2)CCN3S(C)(=O)=O)cc1	n	n	n	11.1	n	n
COc1ccc(NS(=O)(=O)c2cc(NC(=O)C3CC3)ccc2N2CCCCC2)cc1	n	n	n	n	n	n
Cc1ccccc1N1C(=O)c2cccc3c(N(C)CCO)ccc(c23)C1=O	n	n	n	n	n	n
CCC(=O)N1CCc2cc(S(=O)(=O)CCC(=O)N(C)c3ccc(OC)cc3OC)ccc21	n	n	n	n	n	n
Cc1cc(C)c2oc(=O)cc(CN3CCN(Cc4ccccc4)CC3)c2c1	n	n	n	n	n	n
CSc1nnc2n(C)c3c(c(=O)n12)C1(CCCC1)Cc1ccccc1-3	n	n	n	n	n	-7.17
Cc1ccc(NC(=O)c2ccc3c(c2)CCN3S(C)(=O)=O)c(C)c1	n	n	n	5.3	n	n
O=C1C=C(c2cccc3c2sc2ccccc23)C[C@@H](c2ccc(F)cc2)C1	x	x	x	x	n	x
Fc1ccccc1N1CCN(c2nc(-c3cccs3)nc3ccccc23)CC1	n	n	n	n	n	-7.6
O=C(NC(=S)N1CCN(C/C=C/c2ccccc2)CC1)c1ccco1	n	n	n	n	n	n
O=c1c2ccccc2[nH]c(=S)n1CCc1ccccc1	17	n	n	20.3	n	n
C[C@H](NC(=O)OC(C)(C)C)c1nnc(SCC(=O)Nc2cccc(Cl)c2)o1	n	n	-4.3	n	n	n
COC(=O)C[C@H]1c2cc(C(F)(F)F)ccc2S(=O)(=O)N1Cc1ccccc1	n	n	n	n	n	n
Cc1cc(OC(=O)c2cccc(Br)c2)c([N+](=O)[O-])c(=O)[nH]1	n	n	n	n	n	n
CCCCCn1c(=S)[nH]c2ncccc2c1=O	20	n	n	12	n	n
CSCCC(NC(=O)c1ccccc1Cl)C(=O)N1CCN(C(c2ccccc2)c2ccccc2)CC1 (centres undefined)	n	n	-4.7	n	n	n
Fc1ccc(CN2CCCN(Cc3nc(-c4ccc5c(c4)OCO5)no3)CC2)cc1	n	n	-6.8	n	n	n
CC(C)(Oc1ccc(F)cc1)C(=O)OCC(=O)c1ccc(S(C)(=O)=O)cc1	x	x	x	x	n	x
O=C(Nc1nnc(-c2ccc(F)cc2)o1)c1cc(Cl)sc1Cl	23	n	n	10	n	n
CS(=O)(=O)c1ccc(Cl)c(NC(=O)COC(=O)CCN2C(=O)C3CC=CCC3C2=O)c1 (centres undefined)	x	x	x	x	n	x

Bioassay records as filed in PubChem.
